Results from ChEMBL document CHEMBL4376878, “Potent Thiophene Antagonists of Human Complement C3a Receptor with Anti-Inflammatory Activity” (J Med Chem, 2020).
The source made the active and inactive calls. The calls are words filed in the database; no cut-off is given here. Residues, ends and D or L forms follow the SMILES beside them.

What was measured:
[1] = biological target: T1, C5a anaphylatoxin chemotactic receptor 1 (Homo sapiens) (UniProt P21730); test: Antagonist activity at C5a receptor in human MDM cells assessed as inhibition of C5a-induced intracellular calcium release preincubated for 30 mins followed by C5a addition and measured at 1 sec interval for => 200 secs by Fluo-3 AM dye-based FLIPR assay; assay type: functional, cell-based
T1 sequence (whole entry): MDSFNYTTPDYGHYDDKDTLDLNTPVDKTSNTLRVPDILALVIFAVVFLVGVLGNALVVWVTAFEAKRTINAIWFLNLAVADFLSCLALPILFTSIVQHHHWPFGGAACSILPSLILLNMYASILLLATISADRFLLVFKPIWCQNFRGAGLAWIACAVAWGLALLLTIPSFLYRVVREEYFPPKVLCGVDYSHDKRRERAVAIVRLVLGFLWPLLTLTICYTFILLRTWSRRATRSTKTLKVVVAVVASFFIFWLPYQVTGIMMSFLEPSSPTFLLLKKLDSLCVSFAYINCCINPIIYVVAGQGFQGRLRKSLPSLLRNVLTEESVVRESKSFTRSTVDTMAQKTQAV
Method in brief: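 HMDMs from CD14+ monocytes after 7 days in M-CSF; 5 × 10⁴ cells/well seeded overnight. Cells loaded 1 h at 37 °C with 4 μM Fluo-3 AM, then washed into HBSS with 2.5 mM probenecid and 20 mM HEPES, pH 7.4. Antagonist preincubated 30 min at 37 °C before C5a. Fluorescence (ex 495/em 520 nm) read every 1 s for ≥200 s.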

[2] = biological target: T2, C3a anaphylatoxin chemotactic receptor (Homo sapiens) (UniProt Q16581); test: Potency index, ratio of SB290157 IC50 to test compound IC50 for antagonist activity at C3a receptor in human LAD2 cells assessed as inhibition of C3a-induced beta-hexosaminidase release; assay type: cell-based
T2 sequence (whole entry): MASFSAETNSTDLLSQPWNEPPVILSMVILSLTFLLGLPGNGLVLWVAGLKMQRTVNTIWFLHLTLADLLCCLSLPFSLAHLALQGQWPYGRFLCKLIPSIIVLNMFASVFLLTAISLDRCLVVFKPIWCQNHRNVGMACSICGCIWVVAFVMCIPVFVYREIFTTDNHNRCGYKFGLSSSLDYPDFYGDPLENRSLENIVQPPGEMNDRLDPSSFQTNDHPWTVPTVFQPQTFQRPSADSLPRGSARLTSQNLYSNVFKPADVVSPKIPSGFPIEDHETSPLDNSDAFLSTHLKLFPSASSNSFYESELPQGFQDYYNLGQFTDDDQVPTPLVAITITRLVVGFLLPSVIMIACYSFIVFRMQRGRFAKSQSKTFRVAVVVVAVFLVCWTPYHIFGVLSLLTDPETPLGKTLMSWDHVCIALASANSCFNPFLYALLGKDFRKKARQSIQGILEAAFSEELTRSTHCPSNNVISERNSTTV

[3] = Volume of distribution in Wistar rat at 1 mg/kg, iv by LC-MS/MS analysis; assay type: ADME, organism-based; conditions: in vivo
Method in brief: (§1)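 Male Wistar rats with jugular vein catheter, fasted overnight; dosed p.o. by gavage in olive oil or i.v. via catheter in 50% DMSO. Blood drawn from conscious unrestrained rats 5 min before dosing, then 5, 15, 30 min and 1–8 h after. Volume replaced with heparinized saline. Rats fed after 4 h sample. n = 3 per route.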

[4] = Tmax in Wistar rat at 10 mg/kg, po by LC-MS/MS analysis; assay type: ADME, organism-based; conditions: in vivo; method in brief: as §1
[5] = biological target: T2, C3a anaphylatoxin chemotactic receptor (Homo sapiens); test: (§2) Antagonist activity at C3a receptor in human MDM cells assessed as inhibition of C3a-induced intracellular calcium release preincubated for 30 mins followed by C3a addition and measured at 1 sec interval for => 200 secs by Fluo-3 AM dye-based FLIPR assay; assay type: functional, cell-based
Method in brief: (§3)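 Macrophages were derived from CD14⁺ monocytes (M-CSF, 7 days) and dye-loaded with 4 μM Fluo-3 AM for 1 h at 37 °C in HBSS/probenecid/HEPES, pH 7.4. Antagonist was preincubated for 30 min at 37 °C before addition of synthetic full-length human C3a (100 nM). FLIPR fluorescence was read at ex 495/em 520 nm. Percent response was plotted against log concentration; n ≥ 3.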

[6] = biological target: T3, C3a anaphylatoxin chemotactic receptor (Homo sapiens, UniProt Q16581); test: as §2; assay type: functional, cell-based; method in brief: as §3
T3 sequence (Q16581 whole entry): T2 sequence (whole entry)

[7] = biological target: T2, C3a anaphylatoxin chemotactic receptor (Homo sapiens); test: (§4) Antagonist at C3a receptor in human LAD2 cells assessed as inhibition of C3a-induced beta-hexosaminidase release preincubated for 30 mins followed by C3a addition; assay type: cell-based
Method in brief: (§5)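 LAD2 mast cells grown with SCF, 1 × 10⁴ cells/well seeded overnight and presensitized overnight with IgE (100 ng/mL). Compounds preincubated 30 min at 37 °C in 0.1 M HEPES pH 7.4, then C3a added and β-hexosaminidase release measured. IC50 is concentration inhibiting 50% of release induced by 100 nM C3a; n ≥ 3.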

[8] = biological target: T3, C3a anaphylatoxin chemotactic receptor; test: as §4; assay type: cell-based; method in brief: as §5
[9] = system: Rattus norvegicus; test: Antiinflammatory activity in Wistar rat model of BR103-induced paw edema assessed as reduction in hind paw swelling at 10 mg/kg, po administered via gavage pretreated for 2 hrs followed by BR103 challenge and measured after 30 mins by digital caliper method relative to control; assay type: functional; set-up: scale not given: the % may be the effect or the level left
Method in brief: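 Male Wistar rats were given antagonist at 10 mg/kg by oral gavage in olive oil 2 h before intraplantar BR103 (350 μg in 100 μL of 5% DMSO). Sham paws received vehicle; sham and control rats received olive oil only. Paw thickness and width were measured with digital calipers at 0, 0.5, 1 and 2 h after agonist; n = 3 per group.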

[10] = Clearance in Wistar rat at 1 mg/kg, iv by LC-MS/MS analysis; assay type: ADME, organism-based; conditions: in vivo; method in brief: as §1
[11] = Cmax in Wistar rat at 10 mg/kg, po by LC-MS/MS analysis; assay type: ADME, organism-based; set-up: dose 10 mg/kg, route oral; conditions: in vivo; method in brief: as §1
[12] = Stability of the compound in rat plasma at 1 mM measured after 4 hrs by LC-MS analysis; assay type: ADME, cell-free
Method in brief: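 Compound added to rat plasma from 1 mM DMSO stock (stock concentration) and incubated at 37 °C. Samples taken at 0, 5, 15, 30, 60, 120 and 240 min, quenched in MeCN/H₂O 9:1, centrifuged and analyzed by LC-MS. Plasma activity checked with SLIGRL-NH₂.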

[13] = AUC (0 to 8 hrs) in Wistar rat at 1 mg/kg, iv by LC-MS/MS analysis; assay type: ADME, organism-based; set-up: time < 8 hr, dose 1 mg/kg, route intravenous; conditions: in vivo; method in brief: as §1
[14] = Elimination half-life in Wistar rat at 1 mg/kg, iv by LC-MS/MS analysis; assay type: ADME, organism-based; conditions: in vivo, read-out: beta t1/2; method in brief: as §1
[15] = Stability of the compound in rat liver microsomes assessed as compound degradation at 1 uM preincubated for 5 mins followed by NADPH addition and measured after 1 hr by LC-MS/MS analysis; assay type: ADME, Microsome; conditions: read-out: Drug degradation
Method in brief: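 Compound at 1 μM in 100 mM phosphate buffer pH 7.4 with 0.1% DMSO was mixed with rat liver microsomes and preincubated 5 min at 37 °C before NADPH was added. Samples taken at 0, 5, 15, 30 and 60 min, quenched in MeCN/H₂O 9:1 and analyzed by LC-MS/MS. Microsome activity checked with SLIGRL-NH₂; n = 3.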

[16] = biological target: T2, C3a anaphylatoxin chemotactic receptor (Homo sapiens); test: Potency index, ratio of SB290157 IC50 to test compound IC50 for antagonist activity at C3a receptor in human MDM cells; assay type: cell-based
[17] = biological target: T3, C3a anaphylatoxin chemotactic receptor; test: Agonist activity at C3a receptor in human MDM cells assessed as induction of intracellular calcium release measured at 1 sec interval for => 200 secs by Fluo-3 AM dye-based FLIPR assay; assay type: cell-based
Method in brief: (§6)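 HMDMs were differentiated from CD14⁺ monocytes with M-CSF (100 ng/mL) for 7 days and seeded overnight at 5 × 10⁴ cells/well. Cells were loaded with 4 μM Fluo-3 AM for 1 h at 37 °C, then placed in HBSS with 2.5 mM probenecid and 20 mM HEPES, pH 7.4. Agonist was added on FLIPR and read at ex 495/em 520 nm. EC50 is relative to the maximum from 1 μM C3a; n ≥ 3.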

[18] = AUC (0 to 8 hrs) in Wistar rat at 10 mg/kg, po by LC-MS/MS analysis; assay type: ADME, organism-based; set-up: dose 10 mg/kg, time < 8 hr, route oral; conditions: in vivo; method in brief: as §1
[19] = system: Rattus norvegicus; test: Antiinflammatory activity in Wistar rat model of BR103-induced paw edema assessed as reduction in hind paw swelling at <30 mg/kg, po administered via gavage pretreated for 2 hrs followed by BR103 challenge and measured after 0.5 to 2 hrs by digital caliper method; assay type: functional, organism-based
[20] = Stability of the compound in rat liver microsomes at 1 uM preincubated for 5 mins followed by NADPH addition and measured after 1 hr by LC-MS/MS analysis; assay type: ADME, Microsome
Method in brief: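 Compound at 1 μM in 100 mM phosphate buffer, pH 7.4 (0.1% DMSO), was incubated with rat liver microsomes […] at 37 °C before further NADPH was added. Aliquots taken at 0, 5, 15, 30 and 60 min were quenched in MeCN/H₂O (9:1), centrifuged and analysed by LC-MS/MS. Microsomal activity was confirmed in parallel with SLIGRL-NH₂; n = 3.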

[21] = Elimination half-life in Wistar rat at 0.5 mg/kg, iv by LC-MS/MS analysis; assay type: ADME, organism-based; conditions: in vivo, read-out: beta t1/2; method in brief: as §1
[22] = Clearance in Wistar rat at 0.5 mg/kg, iv by LC-MS/MS analysis; assay type: ADME, organism-based; conditions: in vivo; method in brief: as §1
[23] = AUC (0 to 8 hrs) in Wistar rat at 0.5 mg/kg, iv by LC-MS/MS analysis; assay type: ADME, organism-based; set-up: time < 8 hr, dose 0.5 mg/kg, route intravenous; conditions: in vivo; method in brief: as §1
[24] = Volume of distribution in Wistar rat at 0.5 mg/kg, iv by LC-MS/MS analysis; assay type: ADME, organism-based; conditions: in vivo; method in brief: as §1
[25] = Stability of the compound in rat plasma at 1 mM measured after 10 mins by LC-MS analysis; assay type: ADME, cell-free; conditions: 1000 µM
[26] = system: Rattus norvegicus; test: Antiinflammatory activity in Wistar rat model of BR103-induced paw edema assessed as reduction in hind paw swelling at 30 mg/kg, po administered via gavage pretreated for 4 hrs followed by BR103 challenge and measured after 30 mins by digital caliper method relative to control; assay type: functional; set-up: scale not given: the % may be the effect or the level left
Method in brief: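 For duration of action, antagonist was given at 30 mg/kg by oral gavage in olive oil at 1, 2, 4, 6, 8 or 12 h before intraplantar BR103 (350 μg/paw) in male Wistar rats. Controls received olive oil 2 h before challenge. Paw thickness and width were measured with calipers at 0 and 0.5 h; n = 3 per group.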

[27] = biological target: T2, C3a anaphylatoxin chemotactic receptor (Homo sapiens); test: Displacement of Eu-DTPA-C3a from Galpha16-coupled C3a receptor (unknown origin) expressed in HEK293 cells measured after 60 mins by time-resolved fluorescence assay; assay type: cell-based
[28] = biological target: T3, C3a anaphylatoxin chemotactic receptor; test: Partial agonist activity at C3a receptor in human MDM cells assessed as induction of intracellular calcium release at higher concentration measured at 1 sec interval for => 200 secs by Fluo-3 AM dye-based FLIPR assay relative to control; assay type: cell-based; method in brief: as §6

Structure (SMILES)	inhibition [1]	Ratio IC50 [2]	Tmax [4] [h]	IC50 ([6]; read-out: IC50) [µM]	inhibition [7]	IC50 [8] [µM]	Activity [9] [%]	Cmax [11] [ng/mL]	Stability [12]	metabolised at 1 h, 1 µM [15] [%]	Ratio IC50 [16]	EC50 ([17]; read-out: EC50) [µM]	EC50 ([17]; read-out: pEC50 (converted)) [µM]	AUC(0-t) at 8 h [18] [ng·h/mL]	half-life [21] [h]	clearance [22] [mL/min/kg]	AUC(0-t) at 8 h [23] [ng·h/mL]	Vd [24] [L]	further results
Cc1cc(C(c2ccccc2)c2ccccc2)sc1C(=O)N[C@@H](CCCNC(=N)N)C(=O)O	inactive	100	4	0.007	Dose-dependent effect	0.002	49	23	Stable	40	100	> 100	> 100	90					Vd [3]: 0.7 L; inhibition [5]: Dose-dependent effect; clearance [10]: 18 mL/min/kg; AUC(0-t) at 8 h [13]: 779 ng·h/mL; half-life [14]: 0.75 h
N=C(N)NCCC[C@H](NC(=O)COCC(c1ccccc1)c1ccccc1)C(=O)O				1.3 to 3.8	Dose-dependent effect	0.54						> 100	> 100						IC50 ([6]; read-out: pIC50 (converted)): 3.98 µM; Activity [19]: inactive
N=C(N)NCCC[C@H](NC(=O)c1ccc(C(c2ccc(Cl)cc2)c2ccc(Cl)cc2)s1)C(=O)O			4	0.03			45	143	Stable			> 100	> 100	814	1.02	4.6	1800	0.3	Stability [20]: Stable
CC(C)C[C@H](NC(=O)OC(C)(C)C)C(=O)N[C@@H](C)C(=O)N[C@@H](CCCNC(=N)N)C(=O)O (HELM PEPTIDE1{[CC(C)(C)OC(=O)[*:2]].L.A.R}$$$$V2.0)																			Stability [25]: Unstable
N=C(N)NCCC[C@H](NC(=O)c1ccc(C(c2ccccc2)c2ccccc2)s1)C(=O)O	inactive	100	3.5	0.085	Dose-dependent effect	0.004	20	91	Stable	60	15	> 100	> 100	436	0.533	10.3	811	0.4	Activity [26]: <=60%; inhibition [27]: Dose-dependent effect; Activity [28]: 30 to 80%
